Experimental data as given in PMC6728149 (Science signaling, 2019).
Entries after “also recorded” stand apart in the source; their conditions may differ.

How the values were obtained:
Type in all cases: cell-based, human
MYC mRNA = MYC mRNA by qPCR; conditions: MIA PaCa-2 cells
Procedure, shortened: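 MIA PaCa-2 cells were compound-treated (6 h where stated). MYC mRNA was measured by qPCR, normalized to GAPDH or BACT mRNA, and analysed by the ddCT method.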

EGFP-MYC = experiment: GPS-MYC degradation screen; conditions: 6 hours; for effect on EGFP-MYC stability in the GPS-MYC screen: 20 μM
Procedure, shortened: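 MIA PaCa-2 cells were lentivirally transduced with DsRed-IRES-EGFP-MYC and selected with 2 μg/ml puromycin. Frozen stocks were thawed, grown 2 days, then plated at 20,000 cells/well in 384-well plates. Next day, compound was given in DMEM/2% FBS for 6 h. Controls were DMSO, cycloheximide (final 7.5 μg/ml) and MG132 (final 3.75 μM). Cells were detached with Accumax (20 min, 37 °C) and read by plate flow cytometer for EGFP/DsRed. Values were normalized to control wells; run in duplicate.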

MYC Ser^62 = experiment: pMYC Ser62 immunoblot in MIA PaCa-2 cells; conditions: 30 min
Procedure, shortened: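 MIA PaCa-2 cells were exposed to CDK9 inhibitors for 30 min. Lysates were cleared at 18,000 x g, 15 min, 4 °C, and protein was quantified by Bradford. pMYC Ser62 and total MYC were immunoblotted.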

CDK8/19 = experiment: pSTAT1; conditions: MIA PaCa-2 cells
Procedure, shortened: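 CDK8/19 inhibition in compound-treated MIA PaCa-2 cells was read as pSTAT1 by immunoblot. Lysis was in 1% Triton buffer (25 mM Tris pH 7.4) with protease and phosphatase inhibitors; clarification was at 18,000 x g, 15 min, 4 °C. Blots are representative of at least three independent experiments.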

MYC = MYC protein levels by immunoblot in MIA PaCa-2 cells; conditions: 6 hours
CDK9 = experiment: pPol II; conditions: MIA PaCa-2 cells, 6 hours
Procedure, shortened: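 After 6 h compound exposure, MIA PaCa-2 lysates were made in 1% Triton buffer, pH 7.4, with protease and phosphatase inhibitors, cleared at 18,000 x g, 15 min, 4 °C, and quantified by Bradford. pPol II and MCL-1 were immunoblotted as CDK9 signaling read-outs.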

| Structure (SMILES) | effect on EGFP-MYC stability in the GPS-MYC screen (EGFP-MYC) | endogenous MYC protein levels (MYC) | further results |
| --- | --- | --- | --- |
| COC(=O)Nc1nc2ccc(Oc3ccc(NC(=O)Nc4ccccc4)cc3)cc2[nH]1 [UNC10112731] | increased EGFP-MYC without affecting DsRed | – | MYC mRNA levels (MYC mRNA): not due to increased transcription; EGFP-MYC and endogenous MYC levels in GPS-MYC cells (EGFP-MYC; secondary validation, flow cytometry and immunoblot): dose-dependent increase in EGFP-MYC and endogenous MYC levels |
| CC(C)(C)c1cnc(CSc2cnc(NC(=O)C3CCN(CC(=O)NCCOCCOCCOCCNc4cccc5c4C(=O)N(C4CCC(=O)NC4=O)C5=O)CC3)s2)o1 (stereo not shown) [THAL-SNS-032] | – | – | MYC phosphorylation at Ser^62 (MYC Ser^62): decreased MYC phosphorylation at Ser^62 |
| CN1CCN(C(=O)c2ccc3cc(CCNc4ncnc5ccc(C#N)cc45)ccc3c2)CC1 [Senexin B] | – | but not MYC protein levels | pSTAT1 (phosphorylation of STAT1 at S727) (CDK8/19): reduction in pSTAT1; MCL-1 protein levels (CDK9): absence of a reduction in MCL-1 |
| COc1ncc2cc(C(=O)Nc3cc(C(=O)NCc4cccc(Cl)c4)ccc3Cl)c(=O)[nH]c2n1 [TC-S 7004] | – | failed to cause a dose-dependent loss of endogenous MYC protein | – |
| CN(C)CCOc1ccc(-c2nc(-c3ccncc3)c(-c3ccc4c(c3)CC/C4=N\O)[nH]2)cc1.Cl.O [UNC10112687] | destabilized MYC | – | – |
| O=C(Nc1n[nH]c2nc(-c3ccco3)c(Br)cc12)C1CC1 [UNC10112671] | stabilized MYC | – | – |
| CCOc1cc(N2CCC(O)CC2)ccc1Nc1ncc2c(n1)N(C)c1ccccc1C(=O)N2C [XMD8–92] | – | – | phosphorylation of RNA polymerase II (pPol II) at S2 (CDK9): did not reduce phosphorylation of the CDK9 substrate Pol II |
| COc1cc(N2CCN(C)CC2)ccc1Nc1nccc(-c2cn(C)c3cnccc23)n1 [AZ191] | – | failed to cause a dose-dependent loss of endogenous MYC protein | – |
| S=C(NCc1ccc2c(c1)OCO2)N1CCN(c2ncnc3c2oc2ccccc23)CC1 [amuvatinib] | – | did not increase endogenous MYC in a dose-dependent manner; also recorded: failed to cause a dose-dependent loss of endogenous MYC protein | – |
